Here are results for 7 molecules from article PMC5777231 (Nature, 2017).

One test concerns the target S1PR3 (Homo sapiens, UniProt Q99500). Kind of test: β-arrestin GPCR agonist screen, S1PR3. To be noted: 10 µM ligand. The test is classed as cell-based. The essentials:
(§1)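 Cell-based β-arrestin recruitment screen, run by a contract lab, at 10 µM ligand in agonist and antagonist modes across 168 GPCRs with known ligands plus 72 orphan GPCRs. Test compounds were bacterial N-acyl amides, taking the most abundant analog of each family from heterologous E. coli expression. Synthetic N-acyl amides were screened the same way.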

A further test addresses S1PR2 (Homo sapiens, UniProt O95136). Kind of test: β-arrestin GPCR agonist screen, S1PR2. The test is classed as cell-based. The settings on record: 10 µM ligand. A digest of the protocol: as §1
A further test addresses S1PR1 (Homo sapiens, UniProt P21453). Kind of test: β-arrestin GPCR agonist screen, S1PR1. It is filed as cell-based. To be noted: 10 µM ligand. The essentials:
as §1

Test [1] deals with T1, sphingosine-1-phosphate receptor 4 (S1PR4) (Homo sapiens, UniProt O95977).
T1 sequence (O95977 1-384): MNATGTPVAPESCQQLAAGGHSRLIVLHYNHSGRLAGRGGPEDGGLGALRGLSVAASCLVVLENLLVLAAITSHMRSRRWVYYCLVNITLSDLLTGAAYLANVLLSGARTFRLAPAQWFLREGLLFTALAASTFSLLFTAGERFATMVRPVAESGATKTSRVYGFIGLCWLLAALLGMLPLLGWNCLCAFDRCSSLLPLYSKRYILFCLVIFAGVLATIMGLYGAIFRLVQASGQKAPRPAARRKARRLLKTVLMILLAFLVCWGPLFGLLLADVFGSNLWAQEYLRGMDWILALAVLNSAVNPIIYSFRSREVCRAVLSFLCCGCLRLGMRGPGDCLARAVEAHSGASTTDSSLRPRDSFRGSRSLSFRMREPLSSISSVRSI
Nature of the test: β-arrestin cell-based GPCR agonist assay. To be noted: for activation of / interaction with S1PR4 (in words): GPCR screen.

Another test relates to GLUTag cells. Kind of test: GLP-1 release from GLUTag cells. It is filed as cell-based, murine. The settings on record: equimolar concentrations, 2 hours. A digest of the protocol:
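Murine enteroendocrine GLUTag cells were grown in low-glucose GlutaMAX DMEM with 10% FBS and 1% Pen/Strep, then plated at 50,000 cells/well overnight. Cells were washed twice and preincubated 30 min in Krebs buffer with DPP4 inhibitor. Compounds from 10 mM DMSO stocks were added at 1 µM and 100 µM for 2 h, with DMSO as control. Clarified supernatant was assayed by active GLP-1 immunoassay. Two independent experiments gave 4–6 wells per condition, analysed by ANOVA.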

The target in the next test is T2, G2A (GPR132) (Homo sapiens, UniProt Q9UNW8).
T2 sequence (Q9UNW8 1-380): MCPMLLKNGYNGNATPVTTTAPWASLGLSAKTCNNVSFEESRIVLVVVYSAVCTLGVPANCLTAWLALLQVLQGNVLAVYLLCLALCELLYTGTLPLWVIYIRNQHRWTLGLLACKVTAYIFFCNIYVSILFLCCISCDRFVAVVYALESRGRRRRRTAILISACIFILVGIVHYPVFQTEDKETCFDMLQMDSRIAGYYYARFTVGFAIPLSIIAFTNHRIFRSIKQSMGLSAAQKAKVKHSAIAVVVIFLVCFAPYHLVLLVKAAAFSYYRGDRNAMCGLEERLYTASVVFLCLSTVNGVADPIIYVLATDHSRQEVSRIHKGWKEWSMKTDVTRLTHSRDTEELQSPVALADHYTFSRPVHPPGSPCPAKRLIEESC
Kind of test: β-arrestin cell-based orphan GPCR agonist assay. A digest of the protocol:
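Orphan GPCR panel, DiscoveRx β-arrestin recruitment format, agonist mode. Test compound was screened at 10 µM in singlicate. Follow-up dose-response curves were run in duplicate per dose, and EC50 was derived from them.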

A further test concerns the target T3, GPR119 (Homo sapiens, UniProt Q8TDV5).
T3 sequence (Q8TDV5 1-335): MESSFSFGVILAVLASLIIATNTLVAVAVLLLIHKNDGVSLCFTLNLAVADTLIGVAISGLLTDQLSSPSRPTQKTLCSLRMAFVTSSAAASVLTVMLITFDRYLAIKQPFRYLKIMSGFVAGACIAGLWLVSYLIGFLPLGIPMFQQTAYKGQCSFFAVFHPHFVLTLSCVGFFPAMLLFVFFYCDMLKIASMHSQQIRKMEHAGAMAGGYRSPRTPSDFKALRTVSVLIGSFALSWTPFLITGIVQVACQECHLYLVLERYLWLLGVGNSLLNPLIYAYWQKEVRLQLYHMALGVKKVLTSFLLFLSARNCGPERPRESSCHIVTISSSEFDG
Kind of test: cAMP secondary assay in ACTOne HEK293 cells transfected with GPR119. The test is classed as cell-based. The settings on record: HEK293 cells stably transfected with GPR119 vs not transfected; GPR119 dependent. The essentials:
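Orthogonal cAMP read-out used live ACTOne HEK293 cells, which carry a cAMP-sensitive ion channel, read with a membrane potential dye kit. GPR119-transfected cells were compared with parental untransfected cells. Each was exposed to equimolar ligand concentrations, with the endogenous ligand and an ADORA2B agonist as parental-line cAMP control. Relative fluorescence intensity was taken against background. Points were in quadruplicate, SD shown, and EC50 was derived.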

For test [2] the following is noted: mice, intravenous delivery; cited from earlier work.

As usually defined, the EC50 is the concentration that produces a half-maximal response. Low values mean a more potent agent, high ones a less potent agent.

Sequence of S1PR2 (O95136 whole entry): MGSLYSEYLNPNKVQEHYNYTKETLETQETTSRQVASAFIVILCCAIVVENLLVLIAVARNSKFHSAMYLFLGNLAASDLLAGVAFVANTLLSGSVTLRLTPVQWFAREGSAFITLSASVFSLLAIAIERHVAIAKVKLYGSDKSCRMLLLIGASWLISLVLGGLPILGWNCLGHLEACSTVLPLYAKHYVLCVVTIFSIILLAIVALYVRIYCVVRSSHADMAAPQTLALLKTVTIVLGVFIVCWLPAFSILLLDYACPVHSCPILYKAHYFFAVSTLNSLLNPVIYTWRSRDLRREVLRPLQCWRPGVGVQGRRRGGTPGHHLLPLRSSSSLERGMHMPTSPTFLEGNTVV
Sequence of S1PR3 (Q99500 whole entry): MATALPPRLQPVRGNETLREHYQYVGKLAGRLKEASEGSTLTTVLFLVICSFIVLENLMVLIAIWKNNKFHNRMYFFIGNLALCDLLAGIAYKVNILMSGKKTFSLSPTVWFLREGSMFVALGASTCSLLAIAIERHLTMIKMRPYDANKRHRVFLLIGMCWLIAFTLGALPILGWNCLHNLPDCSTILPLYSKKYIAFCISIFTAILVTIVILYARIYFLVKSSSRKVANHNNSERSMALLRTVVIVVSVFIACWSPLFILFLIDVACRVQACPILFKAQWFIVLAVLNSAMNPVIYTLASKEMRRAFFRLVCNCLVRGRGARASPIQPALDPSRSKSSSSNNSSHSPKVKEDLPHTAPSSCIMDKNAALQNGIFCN
Sequence of S1PR1 (P21453 whole entry): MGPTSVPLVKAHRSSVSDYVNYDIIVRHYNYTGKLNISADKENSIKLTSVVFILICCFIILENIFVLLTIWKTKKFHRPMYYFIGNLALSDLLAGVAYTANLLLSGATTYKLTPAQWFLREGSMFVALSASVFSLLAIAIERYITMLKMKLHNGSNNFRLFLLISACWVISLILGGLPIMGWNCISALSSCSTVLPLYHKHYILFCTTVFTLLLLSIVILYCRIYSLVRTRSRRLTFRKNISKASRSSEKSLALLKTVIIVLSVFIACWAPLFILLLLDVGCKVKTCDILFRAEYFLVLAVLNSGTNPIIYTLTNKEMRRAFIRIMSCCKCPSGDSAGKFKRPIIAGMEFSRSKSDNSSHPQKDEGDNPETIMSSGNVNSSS

Regarding `CCCCCCCCCCCCCC(O)CC(=O)N[C@@H](CCCN)C(=O)O` (stereo partly shown) [N-3-hydroxypalmitoyl ornithine], the “activation of S1PR3” value on S1PR3 is “did not activate”. Besides, the “activation of S1PR2” value at S1PR2 is given as “did not activate”. Also, at S1PR1, the “activation of S1PR1” value is “did not activate”. In test [1], the EC50 is 32 µM and the “activation of / interaction with S1PR4 (in words)” value (from here on “activation of / interaction”) is given as “interact”.
Regarding `CCCCCCCC/C=C\CCCCCCCC(=O)OC(CO)CO` [2-OG, 2-oleoyl glycerol], the GLP-1 secretion result in the test with GLUTag cells is “to the same magnitude”.
For the molecule `CCCCCCCCCCCCC/C=C/[C@@H](O)[C@@H](N)COP(=O)(O)O` [S1P, sphingosine-1-phosphate], the “activation of S1PR3” value at S1PR3 is on record as “activates”. The “activation of S1PR2” value at S1PR2 is given as “activates”. Moreover, the “activation of S1PR1” value on S1PR1 is listed as “activates”. Besides, the “activation of / interaction” value in test [1] is “activates”.
As for `CCCCCCCCCCCCCC(O)CC(=O)N[C@@H](CCCCN)C(=O)O` (stereo partly shown) [N-3-hydroxypalmitoyl lysine], the “activation of / interaction” value in test [1] is recorded as “interact”.
Take `CCCCCCCCCCCCCC(O)CC(=O)NCC(=O)O` (stereo not shown) [N-3-hydroxypalmitoyl glycine]: the “activation of G2A (in words)” value at G2A (GPR132) was “activate”.
On to `CCCCCCCCCCCCCCCC(=O)N[C@@H](C)C(=O)O` [N-palmitoyl alanine], for which the “activation of G2A (in words)” value at G2A (GPR132) is reported as “activate”.
With `CCCCCCCC/C=C\CCCCCCCC(=O)NCCO` [OEA, oleoylethanolamide], the “cellular cAMP concentration (in words)” value on GPR119 is “increased”. For the same molecule, the “blood glucose in OGTT” value in test [2] is given as “fails to lower blood glucose”. The GLP-1 secretion entry in the test on GLUTag cells is “to the same magnitude”.
